Conditions in all cases: in vivo
Data set [1] has as its system Blood. Nature of the data set: Biodistribution in blood of Wistar rat bearing turpentine-induced aseptic abscess at 150-180 uCi after 40 mins. The class given is ADME, organism-based. The essentials: (§1)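 Male Wistar rats (150–200 g) received 150–180 μCi ([…]) [18F]FET in 0.3 mL isotonic solution via the jugular vein. They were killed at 40 min. Organs were dissected, blotted of blood, weighed and gamma-counted, and values are given as %ID/g, with five rats per time point. Glioma35 homografts grew for 14 days after subcutaneous or intramuscular injection into the right hind limb. Abscesses were raised by turpentine oil (10 μL) into the right hind-limb muscle 24 h before the experiment.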

The test system of data set [2] is Brain. The data set can be described thus: Biodistribution in brain of Wistar rat bearing glioma35 rat tumor at 150-180 uCi after 40 mins. The format is ADME, organism-based. Put shortly:
as §1

Data set [3] can be described thus: Biodistribution in urinary bladder of Wistar rat bearing turpentine-induced aseptic abscess at 150-180 uCi after 40 mins. The class given is ADME, organism-based. Put shortly: as §1
Data set [4] is described as follows: Biodistribution in abscess of Wistar rat bearing turpentine-induced aseptic abscess at 150-180 uCi after 40 mins. The class given is ADME, organism-based. Put shortly:
as §1

For data set [5], the system named is Muscle tissue. The data set can be described thus: Biodistribution in muscle of Wistar rat bearing turpentine-induced aseptic abscess at 150-180 uCi after 40 mins. The class given is ADME, organism-based. Put shortly: as §1
The nature of data set [6]: Biodistribution in tumor of Wistar rat bearing glioma35 rat tumor at 150-180 uCi after 40 mins. The format is ADME, organism-based, Neoplasm. Put shortly:
as §1

For data set [7], the system named is Muscle tissue. Nature of the data set: Biodistribution in muscle of Wistar rat bearing glioma35 rat tumor at 150-180 uCi after 40 mins. The class given is ADME, organism-based. The essentials:
as §1

Data set [8] is described as follows: Biodistribution in urinary bladder of Wistar rat bearing glioma35 rat tumor at 150-180 uCi after 40 mins. The format is ADME, organism-based. The essentials: as §1
In data set [9] the test system is Kidney. Nature of the data set: Biodistribution in kidney of Wistar rat bearing glioma35 rat tumor at 150-180 uCi after 40 mins. The class given is ADME, organism-based. The essentials:
as §1

For data set [10], the system named is Blood. Nature of the data set: Biodistribution in blood of Wistar rat bearing glioma35 rat tumor at 150-180 uCi after 40 mins. The format is ADME, organism-based. Put shortly: as §1
Data set [11] relates to Heart. The data set can be described thus: Biodistribution in heart of Wistar rat bearing glioma35 rat tumor at 150-180 uCi after 40 mins. The format is ADME, organism-based. The essentials: as §1
Data set [12] deals with Liver. Nature of the data set: Biodistribution in liver of Wistar rat bearing glioma35 rat tumor at 150-180 uCi after 40 mins. The class given is ADME, organism-based. The essentials: as §1
In data set [13] the test system is Liver. The data set can be described thus: Biodistribution in liver of Wistar rat bearing turpentine-induced aseptic abscess at 150-180 uCi after 40 mins. The class given is ADME, organism-based. The essentials:
as §1

For data set [14], the system named is Heart. Nature of the data set: Biodistribution in heart of Wistar rat bearing turpentine-induced aseptic abscess at 150-180 uCi after 40 mins. The class given is ADME, organism-based. The essentials:
as §1

Data set [15] concerns Brain. The data set can be described thus: Biodistribution in brain of Wistar rat bearing turpentine-induced aseptic abscess at 150-180 uCi after 40 mins. The format is ADME, organism-based. The essentials: as §1
Data set [16] concerns Kidney. The data set can be described thus: Biodistribution in kidney of Wistar rat bearing turpentine-induced aseptic abscess at 150-180 uCi after 40 mins. The format is ADME, organism-based. The essentials:
as §1

This is an account of results in ChEMBL document CHEMBL1157192, “No carrier added synthesis of O-(2'-[18F]fluoroethyl)-L-tyrosine via a novel type of chiral enantiomerically pure precursor, NiII complex of a (S)-tyrosine Schiff base” (Bioorg Med Chem, 2008).

As for `N[C@@H](Cc1ccc(OCC[18F])cc1)C(=O)O` [FLORETYROSINE F18], the Drug uptake in the data set with Blood [1] was determined as 1.45 % ID/g; in the data set on Brain [2] it was 0.54 % ID/g; in data set [3], 3.94 % ID/g; in [4], 1.75 % ID/g; in the data set with Muscle tissue [5], 1.32 % ID/g; in [6], 2.53 % ID/g. The Drug uptake with Muscle tissue [7] turned out to be 0.84 % ID/g; in data set [8], 2.51 % ID/g; with Kidney [9], 0.86 % ID/g; in the data set on Blood [10] it was 1.24 % ID/g; with Heart [11] it was 0.98 % ID/g; in the data set on Liver [12], 1.03 % ID/g. The Drug uptake came out at 1.24 % ID/g with Liver [13], 1.47 % ID/g with Heart [14], 1 % ID/g in the data set on Brain [15] and 1.58 % ID/g in the data set with Kidney [16].
